Source: PubChem BioAssay
PAFAH2 FP inh: inhibitors of human PAFAH2 | Q99487 | recombinant PAFAH2, FP-rhodamine activity probe, fluorescence polarization | inhibition, % at 3.39 µM | actives 0.99% (n = 340,000);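 active = inhibition above the mean over all tested compounds plus 3 SD, cut at about 30% in these data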;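 note: inhibitors block probe labeling of enzyme so polarization drops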
Apaf1 inhib: blocks human Apaf-1 apoptosome activity. O14727. actives 0.71% (n = 330,000). inhibition, % at 20 µM. AID 489030. reconstituted apoptosome caspase-3 activity, DEVD-Rh110 fluorescence; active = inhibition of at least 40% at 20 µM
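Medium: Hepes buffer, pH 7.5 / System: biochemical Apaf-1 apoptosome reconstitution / Measured by: Rh110 fluorescence, excitation 480 nm, emission 540 nm / Times: compound with Apaf-1, dATP, procaspase-3 30 min, then 50 min reaction, room temperature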
PREPL inh: inhibits the human prolyl oligopeptidase-like enzyme; actives 0.68% (n = 320,000); AID 2751; recombinant PREPL, fluorescence polarization activity-based probe; inhibition, % at 5.96 µM; in the data active = inhibition above about 43%
Target sequence (Q4J6C6 whole entry, looked up): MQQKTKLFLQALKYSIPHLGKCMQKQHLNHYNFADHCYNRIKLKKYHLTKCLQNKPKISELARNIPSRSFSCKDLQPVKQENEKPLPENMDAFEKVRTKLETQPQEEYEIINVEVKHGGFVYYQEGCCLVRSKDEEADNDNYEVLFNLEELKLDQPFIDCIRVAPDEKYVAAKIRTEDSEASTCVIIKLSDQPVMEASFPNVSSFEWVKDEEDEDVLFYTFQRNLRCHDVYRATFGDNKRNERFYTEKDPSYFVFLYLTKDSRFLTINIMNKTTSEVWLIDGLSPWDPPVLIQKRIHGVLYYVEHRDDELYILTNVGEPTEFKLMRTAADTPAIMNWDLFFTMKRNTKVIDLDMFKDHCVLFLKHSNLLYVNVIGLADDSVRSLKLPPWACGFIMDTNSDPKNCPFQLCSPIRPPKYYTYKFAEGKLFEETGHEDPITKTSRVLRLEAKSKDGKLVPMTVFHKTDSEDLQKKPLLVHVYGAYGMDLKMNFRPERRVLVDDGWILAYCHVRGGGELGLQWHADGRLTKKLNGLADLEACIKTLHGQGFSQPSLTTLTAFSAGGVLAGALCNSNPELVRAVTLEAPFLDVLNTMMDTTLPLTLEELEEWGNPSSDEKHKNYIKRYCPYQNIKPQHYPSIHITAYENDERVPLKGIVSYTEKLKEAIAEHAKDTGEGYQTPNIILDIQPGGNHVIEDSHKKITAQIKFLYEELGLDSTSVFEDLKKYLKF
pPAFAH inh: pPAFAH (human) enzyme inhibition. Q13093. recombinant pPAFAH, FP-rhodamine probe fluorescence polarization. inhibition, % at 3.39 µM. actives 1.5% (n = 330,000);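 active = inhibition above the mean inhibition across the screen plus 3 SD, cut at about 25% in these data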;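 note: inhibitors block binding of the rhodamine activity-based probe so polarization drops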
PAFAH1B3 FP inh: blocks human PAF acetylhydrolase 1B catalytic subunit 3 | Q15102 | recombinant PAFAH1B3, FP-rhodamine probe, fluorescence polarization | inhibition, % at 3.39 µM | actives 0.28% (n = 340,000) | AID 492972;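 active = inhibition above the screen-wide average of all tested compounds plus 3 SD, cut at about 25% in these data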
PAFAH1B2 FP inh: blocks human PAF acetylhydrolase 1b catalytic subunit 2; P68402; recombinant PAFAH1B2, FP-rhodamine activity probe, fluorescence polarization; inhibition, % at 3.39 µM; actives 1.2% (n = 340,000); AID 492953;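 active = inhibition above the mean of all tested compounds plus 3 SD, cut at about 24% in these data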
Numbers stand for hits. Compounds with a hit are over-represented: about 3.5% of the library has one in this group of screens.

Cc1ccnc2nc(C(=O)OCCOc3ccc(F)cc3)nn12 was read as PAFAH2 FP inh inactive, Apaf1 inhib inactive, PREPL inh inactive, pPAFAH inh inactive, PAFAH1B3 FP inh inactive and PAFAH1B2 FP inh inactive.
`O=S(=O)(O)c1cc(O)ccc1O` gave PAFAH2 FP inh inactive, Apaf1 inhib inactive, PREPL inh inactive, pPAFAH inh inactive, PAFAH1B3 FP inh inactive and PAFAH1B2 FP inh inactive.
O=C(NCCN1CCOCC1)c1cccc(S(=O)(=O)Nc2ccc(Br)cc2)c1 was read as PAFAH2 FP inh inactive, Apaf1 inhib inactive, PREPL inh inactive, pPAFAH inh 33.7, PAFAH1B3 FP inh inactive and PAFAH1B2 FP inh inactive.
For O=S(=O)(c1ccc(N2CCOCC2)cc1)N1CCOCC1 the results were PAFAH2 FP inh inactive, Apaf1 inhib inactive, PREPL inh inactive, pPAFAH inh inactive, PAFAH1B3 FP inh inactive and PAFAH1B2 FP inh inactive.
For CCN(CC(=O)Nc1cc(Cl)ccc1C)C(=O)c1ccc(N2CCCC2=O)cc1 the results were PAFAH2 FP inh inactive, Apaf1 inhib inactive, PREPL inh inactive, pPAFAH inh inactive, PAFAH1B3 FP inh inactive and PAFAH1B2 FP inh inactive.
Screening CC(C)CC(C(=O)O)N1C(=O)C2C3CC(C2C1=O)C1C(c2ccccc2)c2sc(=O)[nH]c2SC31 (centres undefined) returned PAFAH2 FP inh inactive, Apaf1 inhib inactive, PREPL inh inactive, pPAFAH inh inactive, PAFAH1B3 FP inh inactive and PAFAH1B2 FP inh 40.4.
Nc1cc2cccnc2cc1Cl was read as PAFAH2 FP inh 43.9, PAFAH1B3 FP inh 36.9 and PAFAH1B2 FP inh inactive.
O=C(COC(=O)CNC(=O)c1ccc(Cl)cc1Cl)Nc1cccc(S(=O)(=O)N2CCCC2)c1 was read as PAFAH2 FP inh inactive, Apaf1 inhib inactive, PREPL inh inactive, pPAFAH inh 29.7, PAFAH1B3 FP inh inactive and PAFAH1B2 FP inh inactive.
CSCC[C@H](NC(=O)Nc1ccc(OC(F)(F)F)cc1)C(=O)O was read as PAFAH2 FP inh inactive, Apaf1 inhib inactive, PREPL inh inactive, pPAFAH inh inactive, PAFAH1B3 FP inh inactive and PAFAH1B2 FP inh inactive.
For Cc1[nH]c2ccccc2c1C(=O)C(=O)NC1CC1 the results were PAFAH2 FP inh inactive, Apaf1 inhib inactive, PREPL inh inactive, pPAFAH inh 28.0, PAFAH1B3 FP inh inactive and PAFAH1B2 FP inh inactive.
For CCN(CC(=O)NCc1cccs1)C(=O)c1cccc(S(=O)(=O)Nc2cccc(C)c2)c1 the results were PAFAH2 FP inh inactive, Apaf1 inhib inactive, PREPL inh inactive, pPAFAH inh 31.2, PAFAH1B3 FP inh inactive and PAFAH1B2 FP inh inactive.
Screening Cc1ccc(C(=O)N/C(=C\c2ccco2)C(=O)NCCN2CCOCC2)cc1C returned PAFAH2 FP inh inactive, Apaf1 inhib inactive, PREPL inh inactive, pPAFAH inh inactive, PAFAH1B3 FP inh inactive and PAFAH1B2 FP inh inactive.
O=C(CCN1C(=O)/C(=C/c2ccccc2)SC1=S)N[C@@H](CO)Cc1ccccc1 was read as PAFAH2 FP inh inactive, Apaf1 inhib inactive, PREPL inh inactive, pPAFAH inh inactive, PAFAH1B3 FP inh inactive and PAFAH1B2 FP inh 42.7.
For O=C(CNC(=O)c1ccc(OC(F)F)cc1)Nc1cccc(S(=O)(=O)N2CCCC2)c1 the results were PAFAH2 FP inh inactive, Apaf1 inhib inactive, PREPL inh inactive, pPAFAH inh inactive, PAFAH1B3 FP inh inactive and PAFAH1B2 FP inh inactive.
Cc1ccc(C(C[N+](=O)[O-])c2c(N)n(C)c(=O)n(C)c2=O)cc1 (centres undefined) was read as PAFAH2 FP inh inactive, Apaf1 inhib inactive, PREPL inh inactive, pPAFAH inh inactive, PAFAH1B3 FP inh inactive and PAFAH1B2 FP inh inactive.
For O=C(COC(=O)c1ccc(Br)o1)Nc1ncc([N+](=O)[O-])s1 the results were PAFAH2 FP inh inactive, Apaf1 inhib inactive, PREPL inh inactive, pPAFAH inh 26.6, PAFAH1B3 FP inh inactive and PAFAH1B2 FP inh inactive.
CCN1C(=O)/C(=C/C=C2\N(CC)c3cc(S(=O)(=O)N(C)C)ccc3N2c2ccccc2)SC1=S was read as PAFAH2 FP inh inactive, Apaf1 inhib inactive, PREPL inh inactive, pPAFAH inh inactive, PAFAH1B3 FP inh active and PAFAH1B2 FP inh 151.4.
Screening S=c1[nH]nc(-c2ccco2)n1/N=C/c1ccc(Cl)cc1Cl returned PAFAH2 FP inh inactive, Apaf1 inhib inactive, PREPL inh inactive, pPAFAH inh 31.3, PAFAH1B3 FP inh inactive and PAFAH1B2 FP inh inactive.
`O=C(Nc1ccccc1C(F)(F)F)c1cc2ccccc2o1` gave PAFAH2 FP inh inactive, Apaf1 inhib inactive, PREPL inh inactive, pPAFAH inh inactive, PAFAH1B3 FP inh inactive and PAFAH1B2 FP inh inactive.
Cc1cccc(NS(=O)(=O)c2cccc(C(=O)N3CCCC3)c2)c1 was read as PAFAH2 FP inh inactive, Apaf1 inhib inactive, PREPL inh inactive, pPAFAH inh 27.4, PAFAH1B3 FP inh inactive and PAFAH1B2 FP inh inactive.
Screening CCCN1C(=O)/C(=C/c2c(NCCCOC(C)C)nc3c(C)cccn3c2=O)SC1=S returned PAFAH2 FP inh inactive, Apaf1 inhib inactive, PREPL inh inactive, pPAFAH inh inactive, PAFAH1B3 FP inh inactive and PAFAH1B2 FP inh inactive.
`CC(C)=CCC/C(C)=C/CNC(=O)C[C@H]1C[C@H](C(=O)N2CCOCC2)[C@@]2(CCC3CCCC3)c3[nH]c4cc(-c5ccco5)ccc4c3CCN2C1=O` gave PAFAH2 FP inh inactive, Apaf1 inhib inactive, pPAFAH inh inactive, PAFAH1B3 FP inh inactive and PAFAH1B2 FP inh inactive.
`O=C(O)c1ccc(NC(=O)c2cccc(C(=O)Nc3ccc(C(=O)O)cc3)n2)cc1` gave PAFAH2 FP inh inactive, Apaf1 inhib inactive, PREPL inh inactive, pPAFAH inh inactive, PAFAH1B3 FP inh 40 and PAFAH1B2 FP inh 31.
O=C(NC1CCCCCC1)c1ccc([N+](=O)[O-])s1 was read as PAFAH2 FP inh inactive, Apaf1 inhib inactive, PAFAH1B3 FP inh inactive and PAFAH1B2 FP inh inactive.
`CCOc1ccc(C(=O)N(CC(=O)Nc2cccc(C)c2C)CC2CCCO2)cc1OC` (centres undefined) gave PAFAH2 FP inh inactive, Apaf1 inhib inactive, PREPL inh inactive, pPAFAH inh inactive, PAFAH1B3 FP inh inactive and PAFAH1B2 FP inh inactive.
O/N=C1/C2C3C(Br)C4C5CC(C1C53)C24 (centres undefined) was read as PAFAH2 FP inh inactive, Apaf1 inhib inactive, PREPL inh inactive, pPAFAH inh inactive, PAFAH1B3 FP inh inactive and PAFAH1B2 FP inh 29.4.
`O=C(Nc1nc2ccccc2[nH]1)C12CC3CC(CC(C3)C1)C2` gave PAFAH2 FP inh inactive, Apaf1 inhib inactive, PREPL inh inactive, pPAFAH inh inactive, PAFAH1B3 FP inh inactive and PAFAH1B2 FP inh 29.
For CCOC(=O)[C@H]1[C@H]2COc3cc(OC)ccc3[C@@H]2N2C(=O)CN(Cc3ccc(C)cc3)C(=O)[C@@]12C the results were PAFAH2 FP inh inactive, Apaf1 inhib inactive, PREPL inh inactive, pPAFAH inh inactive, PAFAH1B3 FP inh inactive and PAFAH1B2 FP inh inactive.
For C[C@]1(OC(=O)/C=C/c2ccccc2)C[C@@H](O)[C@]2(O)C=CO[C@@H](O[C@@H]3O[C@H](CO)[C@@H](O)[C@H](O)[C@H]3O)[C@@H]21 the results were PAFAH2 FP inh inactive, Apaf1 inhib inactive, PREPL inh inactive, pPAFAH inh inactive, PAFAH1B3 FP inh inactive and PAFAH1B2 FP inh inactive.
`COC(=O)[C@H](C)NC(=O)N1CCC(Cc2ccccc2)CC1` gave PAFAH2 FP inh inactive, Apaf1 inhib inactive, PREPL inh inactive, pPAFAH inh inactive, PAFAH1B3 FP inh inactive and PAFAH1B2 FP inh inactive.
`O=C(O)c1cc(OCc2ccccc2)cc(OCc2ccccc2)c1` gave PAFAH2 FP inh inactive, Apaf1 inhib inactive, PREPL inh inactive, pPAFAH inh inactive, PAFAH1B3 FP inh inactive and PAFAH1B2 FP inh 28.8.
For CC(=O)OCC(=O)Nc1ccc(SC(F)F)cc1 the results were PAFAH2 FP inh inactive, Apaf1 inhib inactive, PREPL inh inactive, pPAFAH inh inactive, PAFAH1B3 FP inh inactive and PAFAH1B2 FP inh inactive.
